Results as given in ChEMBL document CHEMBL1155167, “Fluoroquinolone resistance in atypical pneumococci and oral streptococci: evidence of horizontal gene transfer of fluoroquinolone resistance determinants from Streptococcus pneumoniae” (2007).
In brackets after ≈: the same amount, converted by molar mass.

What was measured:
[1] = system: Streptococcus mitis; test: Antimicrobial activity against Streptococcus mitis HK680 with gyrA Ser114Gly, and parC Ser52Gly, Asn91Asp mutation by broth dilution method; type: functional
In short: (§1)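 Ciprofloxacin and levofloxacin MICs were determined by broth dilution following CLSI (formerly NCCLS) guidance. S. pneumoniae ATCC 6303 and ATCC 49619 served as control strains. Reference strains were S. mitis ATCC 49456 and S. oralis ATCC 10557. The clinical isolates came from patients at a Hong Kong teaching hospital.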

[2] = system: Streptococcus mitis; test: Antimicrobial activity against Streptococcus mitis HK125807 with gyrA Ser114Gly, and parC Ser52Gly, Asn91Asp mutation by broth dilution method; type: functional; in short: as §1
[3] = system: Streptococcus mitis; test: Antimicrobial activity against Streptococcus mitis HK467 with gyrA Ser114Gly, Leu155Val and parC Ser52Gly, Asn91Asp, mutation by broth dilution method; type: functional; in short: as §1
[4] = system: Streptococcus mitis; test: Antimicrobial activity against Streptococcus mitis HK666 with gyrA Ser114Gly, and parC Ser52Gly, Asn91Asp, Glu135Asp mutation by broth dilution method; type: functional; in short: as §1
[5] = system: Streptococcus mitis; test: Antimicrobial activity against Streptococcus mitis HK135786 with gyrA Ser114Gly, and parC Ser52Gly, Asn91Asp mutation by broth dilution method; type: functional; in short: as §1
[6] = system: Streptococcus mitis; test: Antimicrobial activity against Streptococcus mitis HK29 with gyrA Ser114Gly, and parC Ser52Gly, Asn91Asp mutation by broth dilution method; type: functional; in short: as §1
[7] = system: Streptococcus mitis; test: Antimicrobial activity against Streptococcus mitis HK677 with gyrA Ser81Leu, Ser114Gly, gyrB Ser494Thr, parC Ser52Gly, Asp83Tyr, Asn91Asp and parE Arg447Ser mutation by broth dilution method; type: functional; in short: as §1
[8] = system: Streptococcus pneumoniae; test: Antimicrobial activity against Streptococcus pneumoniae L5 with parE Ile460Val mutation by broth dilution method
[9] = system: Streptococcus pneumoniae; test: Antimicrobial activity against Streptococcus pneumoniae L6 with gyrA Ser81Phe, parC Lys137Asn and parE Ile460Val mutation by broth dilution method
[10] = system: Streptococcus pneumoniae; test: Antimicrobial activity against Streptococcus pneumoniae L12 with gyrA Ser81Phe, parC Ser79 Phe and parE Ile460Val mutation by broth dilution method
[11] = system: Streptococcus pneumoniae; test: Antimicrobial activity against Streptococcus pneumoniae L13 with parC Asp83Tyr and parE Ile460Val mutation by broth dilution method
[12] = system: Streptococcus pneumoniae; test: Antimicrobial activity against Streptococcus pneumoniae L14 with parC Lys137Asn and parE Ile460Val mutation by broth dilution method
[13] = system: Streptococcus pneumoniae; test: Antimicrobial activity against Streptococcus pneumoniae L15 with parC Asp83Asn Lys137Asn and parE Ile460Val mutation by broth dilution method
[14] = system: Streptococcus pneumoniae; test: Antimicrobial activity against Streptococcus pneumoniae L22 with parC Lys137Asn and parE Ile460Val mutation by broth dilution method
[15] = system: Streptococcus pneumoniae; test: Antimicrobial activity against Streptococcus pneumoniae L24 with gyrA Ser81Phe, gyrB Ser494Thr, parC Asp83Asn, Lys137Asn and parE Ile460Val mutation by broth dilution method
[16] = system: Streptococcus viridans; test: Antimicrobial activity against Viridans streptococcus L2 with gyrA Ser114Gly, gyrB Ser494Thr and parC Ser52Gly, Asn91Asp mutation by broth dilution method; type: functional; in short: as §1
[17] = system: Streptococcus viridans; test: Antimicrobial activity against Viridans streptococcus L7 with gyrA Ser114Gly, gyrB Ser494Thr and parC Ser52Gly, Asn91Asp mutation by broth dilution method; type: functional; in short: as §1
[18] = system: Streptococcus viridans; test: Antimicrobial activity against Viridans streptococcus L16 with gyrA Ser114Gly, gyrB Ser494Thr and parC Ser52Gly, Asn91Asp mutation by broth dilution method; type: functional; in short: as §1
[19] = system: Streptococcus viridans; test: Antimicrobial activity against Viridans streptococcus L17 with gyrA Ser114Gly, gyrB Ser494Thr and parC Ser52Gly, Asn91Asp mutation by broth dilution method; type: functional; in short: as §1
[20] = system: Streptococcus viridans; test: Antimicrobial activity against Viridans streptococcus L18 with gyrA Ser114Gly, Asp142Asn, gyrB Ser494Thr and parE Ile460Val mutation by broth dilution method; type: functional; in short: as §1
[21] = system: Streptococcus viridans; test: Antimicrobial activity against Viridans streptococcus L19 with gyrA Ser114Gly, gyrB Ser494Thr, parC Ser52Gly, Asn91Asp and parE Ile460Val mutation by broth dilution method; type: functional; in short: as §1
[22] = system: Streptococcus viridans; test: Antimicrobial activity against Viridans streptococcus L21 with gyrB Ser494Thr and parC Lys137Asn mutation by broth dilution method; type: functional; in short: as §1
[23] = system: Streptococcus viridans; test: Antimicrobial activity against Viridans streptococcus L26 gyrA Ser81Phe and parC Lys137Asn mutation by broth dilution method; type: functional; in short: as §1
[24] = system: Streptococcus pneumoniae; test: Antimicrobial activity against atypical Streptococcus pneumoniae L3 with parC Lys137Asn mutation by broth dilution method
[25] = system: Streptococcus pneumoniae; test: Antimicrobial activity against atypical Streptococcus pneumoniae L8 with parC Ser52Gly, Phe55His, Ser58Gly, Asn91Asp, Lys197Asn mutation by broth dilution method
[26] = system: Streptococcus pneumoniae; test: Antimicrobial activity against atypical Streptococcus pneumoniae L9 with gyrA Ser114Gly, gyrB Ser494Thr and parC Lys137Asn mutation by broth dilution method
[27] = system: Streptococcus pneumoniae; test: Antimicrobial activity against atypical Streptococcus pneumoniae L10 with gyrA Ser81Phe and parC Lys197Asn mutation by broth dilution method
[28] = system: Streptococcus pneumoniae; test: Antimicrobial activity against atypical Streptococcus pneumoniae L4 by broth dilution method
[29] = system: Streptococcus pneumoniae; test: Antimicrobial activity against atypical Streptococcus pneumoniae L1 with gyrA Ser81Phe and parC Ser79Phe, Glu96Asp, Lys197Asn mutation by broth dilution method

With O=C(O)c1cn(C2CC2)c2cc(N3CCNCC3)c(F)cc2c1=O [CIPROFLOXACIN] the MIC [1] was 2 µg/mL (≈ 6.04 µM), the MIC [2] was 2 µg/mL (≈ 6.04 µM) and the MIC [3] was 2 µg/mL (≈ 6.04 µM). For the same compound, the MIC [4] was 2 µg/mL (≈ 6.04 µM), the MIC [5] was 4 µg/mL (≈ 12.1 µM) and the MIC [6] was 4 µg/mL (≈ 12.1 µM). The MIC [7] was 128 µg/mL (≈ 386 µM), the MIC [8] was 4 µg/mL (≈ 12.1 µM) and the MIC [9] was 8 µg/mL (≈ 24.1 µM). The MIC [10] was 64 µg/mL (≈ 193 µM), the MIC [11] was 4 µg/mL (≈ 12.1 µM) and the MIC [12] was 4 µg/mL (≈ 12.1 µM). The MIC [13] was 8 µg/mL (≈ 24.1 µM), the MIC [14] was 4 µg/mL (≈ 12.1 µM) and the MIC [15] was at least 16 µg/mL. For the same compound, the MIC [16] was 4 µg/mL (≈ 12.1 µM), the MIC [17] was 4 µg/mL (≈ 12.1 µM) and the MIC [18] was 4 µg/mL (≈ 12.1 µM). It also gave an MIC [19] of 4 µg/mL (≈ 12.1 µM), an MIC [20] of 4 µg/mL (≈ 12.1 µM) and an MIC [21] of 4 µg/mL (≈ 12.1 µM). The MIC [22] was 16 µg/mL (≈ 48.3 µM), the MIC [23] was 16 µg/mL (≈ 48.3 µM) and the MIC [24] was 4 µg/mL (≈ 12.1 µM). For the same compound, the MIC [25] was 8 µg/mL (≈ 24.1 µM), the MIC [26] was 4 µg/mL (≈ 12.1 µM) and the MIC [27] was 4 µg/mL (≈ 12.1 µM). The MIC [28] was 4 µg/mL (≈ 12.1 µM) and the MIC [29] was over 32 µg/mL.
